Values after ≈ are worked out from the molar mass of the structure shown.
These compounds were tested on Klebsiella pneumoniae (assay: Antibacterial activity against Klebsiella pneumoniae M6 assessed as bacterial growth inhibition incubated for overnight by microbroth dilution method).

SMILES | MIC
CCCCCCCCCCNC(=N)NCCCCN | > 128 µg/mL

The compounds below were run on Pseudomonas aeruginosa (assay: Antibacterial activity against Pseudomonas aeruginosa NCTC 13437 assessed as bacterial growth inhibition incubated for overnight by microbroth dilution method).
Type: functional
Procedure, shortened: (§1)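 Broth microdilution in Tryptic Soy Broth. DMSO stocks were diluted in TSB as 2-fold series. Overnight TSB cultures were back-diluted to OD 0.01 and mixed 1:1 with compound. Incubation was overnight at 37 °C. MIC was the lowest concentration without visible growth (<0.1 OD600). DMSO vehicle was checked at equivalent concentrations.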

SMILES | MIC
CCCCCCCCCCNC(=N)NCCCCN | > 128 µg/mL

These compounds were tested on Acinetobacter baumannii (assay: Synergistic antibacterial activity against Acinetobacter baumannii ATCC 17978 assessed as rifampicin MIC at <=0.25 times MIC incubated for overnight by microbroth dilution checkerboard assay).
Type: functional
Procedure, shortened: (§2)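 Checkerboard microdilution under MIC conditions (TSB, overnight, 37 °C). Two-fold series of each agent were combined on one plate before bacteria were added, and single-agent MICs were measured on the same plate. FIC = sum of combination MIC/alone MIC for each agent, taken from the most synergistic well. Three independent repeats, mean ± SD. ≤0.5 was taken as strong synergy and 0.5–<1 as weak.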

SMILES | MIC
CCCCCCCCCCNC(=N)NCCCCN | ≤ 0.125 µg/mL

These compounds were tested on Pseudomonas aeruginosa (assay: Antibacterial activity against Pseudomonas aeruginosa PAO1 assessed as bacterial growth inhibition incubated for overnight by microbroth dilution method).
Type: functional
Procedure, shortened: as §1

SMILES | MIC
CCCCCCCCCCNC(=N)NCCCCN | > 128 µg/mL

These compounds were tested on Staphylococcus aureus (assay: Antibacterial activity against methicillin resistant Staphylococcus aureus USA 300 assessed as bacterial growth inhibition incubated for overnight by microbroth dilution method).
Type: functional
Procedure, shortened: (§3)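 Microbroth dilution in Tryptic Soy Broth. DMSO stocks were diluted in TSB as 2-fold series. Overnight TSB cultures were back-diluted to OD 0.01 and mixed 1:1 with compound. Incubation was overnight at 37 °C. MIC is the lowest concentration with no visible growth (<0.1 OD600). DMSO at equivalent concentrations was checked.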

SMILES | MIC
CCCCCCCCCCNC(=N)NCCCCN | 32 µg/mL (≈ 118 µM)

The compounds below were run on Escherichia coli (assay: Antibacterial activity against Escherichia coli NCTC 12923 assessed as bacterial growth inhibition incubated for overnight by microbroth dilution method).
Type: functional
Procedure, shortened: as §1

SMILES | MIC
CCCCCCCCCCNC(=N)NCCCCN | 128 µg/mL (≈ 473 µM)

The compounds below were run on Enterococcus faecalis (assay: Antibacterial activity against vancomycin resistant Enterococcus faecalis NCTC 12201 assessed as bacterial growth inhibition incubated for overnight by microbroth dilution method).
Type: functional
Procedure, shortened: as §3

SMILES | MIC
CCCCCCCCCCNC(=N)NCCCCN | > 128 µg/mL

What follows are compounds tested on Pseudomonas aeruginosa (assay: Synergistic antibacterial activity against Pseudomonas aeruginosa PAO1 assessed as fold change in rifampicin MIC at <=0.25 times MIC incubated for overnight by microbroth dilution checkerboard assay relative to rifampicin alone).
Type: functional
Procedure, shortened: (§4)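 Checkerboard microdilution in Tryptic Soy Broth, run like the MIC assay. Overnight TSB cultures were back-diluted to OD 0.01 and added 1:1 to the combined two-fold series of both agents, then incubated overnight at 37 °C. Growth/no-growth was called at <0.1 OD600. MICs alone were read on the same plates. FIC index came from the most synergistic well; three independent repeats, mean ± SD.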

SMILES | fold change (FC)
CCCCCCCCCCNC(=N)NCCCCN | >=4

These compounds were tested on Acinetobacter baumannii (assay: Antibacterial activity against Acinetobacter baumannii AYE assessed as bacterial growth inhibition incubated for overnight by microbroth dilution method).
Type: functional
Procedure, shortened: as §1

SMILES | MIC
CCCCCCCCCCNC(=N)NCCCCN | > 128 µg/mL

Each compound was assayed on Klebsiella pneumoniae (assay: Synergistic antibacterial activity against Klebsiella pneumoniae NCTC 13368 assessed as rifampicin MIC at <=0.25 times MIC incubated for overnight by microbroth dilution checkerboard assay).
Type: functional
Procedure, shortened: as §2

SMILES | MIC
CCCCCCCCCCNC(=N)NCCCCN | 0.25 µg/mL

Each compound was assayed on Klebsiella pneumoniae (assay: Synergistic antibacterial activity against […] Klebsiella pneumoniae M6 assessed as rifampicin MIC at <=0.25 times MIC incubated for overnight by microbroth dilution checkerboard assay).
Type: functional
Procedure, shortened: (§5)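 Checkerboard run under the MIC conditions (TSB, overnight, 37 °C). Antibiotic and lipoguanidine 2-fold series were combined on one plate before bacteria were added. Growth/no-growth was scored as for the MIC (<0.1 OD600). Single-agent MICs were measured on the same plates. Three independent repeats were done.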

SMILES | MIC
CCCCCCCCCCNC(=N)NCCCCN | ≤ 0.125 µg/mL

Each compound was assayed on Staphylococcus aureus (assay: Antibacterial activity against methicillin resistant Staphylococcus aureus NCTC 13616 assessed as bacterial growth inhibition incubated for overnight by microbroth dilution method).
Type: functional
Procedure, shortened: as §3

SMILES | MIC
CCCCCCCCCCNC(=N)NCCCCN | 32 µg/mL (≈ 118 µM)

These compounds were tested on Escherichia coli (assay: Synergistic antibacterial activity against Escherichia coli NCTC 12923 assessed as fold change in rifampicin MIC at <=0.25 times MIC incubated for overnight by microbroth dilution checkerboard assay relative to rifampicin alone).
Type: functional
Procedure, shortened: as §2

SMILES | fold change (FC)
CCCCCCCCCCNC(=N)NCCCCN | >=4

The compounds below were run on Acinetobacter baumannii (assay: Synergistic antibacterial activity against Acinetobacter baumannii AYE assessed as rifampicin MIC at <=0.25 times MIC incubated for overnight by microbroth dilution checkerboard assay).
Type: functional
Procedure, shortened: as §2

SMILES | MIC
CCCCCCCCCCNC(=N)NCCCCN | ≤ 0.125 µg/mL

The compounds below were run on Enterococcus faecium (assay: Antibacterial activity against vancomycin resistant Enterococcus faecium NCTC 12204 assessed as bacterial growth inhibition incubated for overnight by microbroth dilution method).
Type: functional
Procedure, shortened: as §3

SMILES | MIC
CCCCCCCCCCNC(=N)NCCCCN | > 128 µg/mL

The compounds below were run on Escherichia coli (assay: Synergistic antibacterial activity against Escherichia coli NCTC 12923 assessed as rifampicin MIC at <=0.25 times MIC incubated for overnight by microbroth dilution checkerboard assay).
Type: functional
Procedure, shortened: as §2

SMILES | MIC
CCCCCCCCCCNC(=N)NCCCCN | ≤ 0.125 µg/mL

The compounds below were run on Acinetobacter baumannii (assay: Antibacterial activity against Acinetobacter baumannii ATCC 17978 assessed as bacterial growth inhibition incubated for overnight by microbroth dilution method).
Type: functional
Procedure, shortened: as §1

SMILES | MIC
CCCCCCCCCCNC(=N)NCCCCN | > 128 µg/mL

These compounds were tested on Acinetobacter baumannii (assay: Synergistic antibacterial activity against Acinetobacter baumannii AYE assessed as bacterial growth inhibition incubated for overnight in presence of PBMN by microbroth dilution method relative to control).
Type: functional
Procedure, shortened: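 Adapted broth microdilution in TSB. The test compound was in a 2-fold dilution series, with PMBN added at a fixed 30 µg/mL. Bacteria at OD 0.02 were added, and plates were incubated overnight at 37 °C. Growth/no growth was read as for the MIC (<0.1 OD600).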

SMILES | inhibition (INH)
CCCCCCCCCCNC(=N)NCCCCN | <20%

Each compound was assayed on Staphylococcus aureus (assay: Antibacterial activity against methicillin sensitive Staphylococcus aureus 1199B assessed as bacterial growth inhibition incubated for overnight by microbroth dilution method).
Type: functional
Procedure, shortened: as §3

SMILES | MIC
CCCCCCCCCCNC(=N)NCCCCN | 32 µg/mL (≈ 118 µM)

The compounds below were run on Staphylococcus aureus (assay: Antibacterial activity against methicillin sensitive Staphylococcus aureus ATCC 9144 assessed as bacterial growth inhibition incubated for overnight by microbroth dilution method).
Type: functional
Procedure, shortened: as §3

SMILES | MIC
CCCCCCCCCCNC(=N)NCCCCN | 16 µg/mL (≈ 59.2 µM)

What follows are compounds tested on Pseudomonas aeruginosa (assay: Synergistic antibacterial activity against Pseudomonas aeruginosa PAO1 assessed as rifampicin MIC at <=0.25 times MIC incubated for overnight by microbroth dilution checkerboard assay).
Type: functional
Procedure, shortened: as §4

SMILES | MIC
CCCCCCCCCCNC(=N)NCCCCN | ≤ 0.125 µg/mL

The compounds below were run on Acinetobacter baumannii (assay: Synergistic antibacterial activity against Acinetobacter baumannii ATCC 17978 assessed as fold change in rifampicin MIC at <=0.25 times MIC incubated for overnight by microbroth dilution checkerboard assay relative to rifampicin alone).
Type: functional
Procedure, shortened: as §2

SMILES | fold change (FC)
CCCCCCCCCCNC(=N)NCCCCN | >=4

The compounds below were run on Enterococcus faecalis (assay: Antibacterial activity against vancomycin sensitive Enterococcus faecalis NCTC 775 assessed as bacterial growth inhibition incubated for overnight by microbroth dilution method).

SMILES | MIC
CCCCCCCCCCNC(=N)NCCCCN | 128 µg/mL (≈ 473 µM)

These compounds were tested on Pseudomonas aeruginosa (assay: Synergistic antibacterial activity against Pseudomonas aeruginosa NCTC 13437 assessed as fold change in rifampicin MIC at <=0.25 times MIC incubated for overnight by microbroth dilution checkerboard assay relative to rifampicin alone).
Type: functional
Procedure, shortened: as §4

SMILES | fold change (FC)
CCCCCCCCCCNC(=N)NCCCCN | >=4

Each compound was assayed on Klebsiella pneumoniae (assay: Synergistic antibacterial activity against Klebsiella pneumoniae NCTC 13368 assessed as fold change in rifampicin MIC at <=0.25 times MIC incubated for overnight by microbroth dilution checkerboard assay relative to rifampicin alone).
Type: functional
Procedure, shortened: as §5

SMILES | fold change (FC)
CCCCCCCCCCNC(=N)NCCCCN | >=4

What follows are compounds tested on Acinetobacter baumannii (assay: Synergistic antibacterial activity against Acinetobacter baumannii AYE assessed as fold change in rifampicin MIC at <=0.25 times MIC incubated for overnight by microbroth dilution checkerboard assay relative to rifampicin alone).
Type: functional
Procedure, shortened: as §2

SMILES | fold change (FC)
CCCCCCCCCCNC(=N)NCCCCN | >=4

The compounds below were run on Klebsiella pneumoniae (assay: Antibacterial activity against ESBL Klebsiella pneumoniae NCTC 13368 assessed as bacterial growth inhibition incubated for overnight by microbroth dilution method).

SMILES | MIC
CCCCCCCCCCNC(=N)NCCCCN | > 128 µg/mL

The compounds below were run on Pseudomonas aeruginosa (assay: Synergistic antibacterial activity against Pseudomonas aeruginosa NCTC 13437 assessed as rifampicin MIC at <=0.25 times MIC incubated for overnight by microbroth dilution checkerboard assay).
Type: functional
Procedure, shortened: as §4

SMILES | MIC
CCCCCCCCCCNC(=N)NCCCCN | ≤ 0.125 µg/mL

Source: ChEMBL document CHEMBL5357066, “Development of Novel Membrane Disrupting Lipoguanidine Compounds Sensitizing Gram-Negative Bacteria to Antibiotics” (ACS Med Chem Lett, 2024)
